Source: ChEMBL document CHEMBL3414516, “Novel pyridyl substituted 4,5-dihydro-[1,2,4]triazolo[4,3-a]quinolines as potent and selective aldosterone synthase inhibitors with improved in vitro metabolic stability” (J Med Chem, 2015)

Tests used:
[1] = biological target: T1, Cytochrome P450 11B2, mitochondrial (Homo sapiens, UniProt P19099); assay: Inhibition of human CYP11B2 expressed in V79 MZh cells using [14C]-deoxycorticosterone substrate incubated for 6 hrs by HPTLC method; format: cell-based, V79MZh
T1 sequence (P19099 whole entry): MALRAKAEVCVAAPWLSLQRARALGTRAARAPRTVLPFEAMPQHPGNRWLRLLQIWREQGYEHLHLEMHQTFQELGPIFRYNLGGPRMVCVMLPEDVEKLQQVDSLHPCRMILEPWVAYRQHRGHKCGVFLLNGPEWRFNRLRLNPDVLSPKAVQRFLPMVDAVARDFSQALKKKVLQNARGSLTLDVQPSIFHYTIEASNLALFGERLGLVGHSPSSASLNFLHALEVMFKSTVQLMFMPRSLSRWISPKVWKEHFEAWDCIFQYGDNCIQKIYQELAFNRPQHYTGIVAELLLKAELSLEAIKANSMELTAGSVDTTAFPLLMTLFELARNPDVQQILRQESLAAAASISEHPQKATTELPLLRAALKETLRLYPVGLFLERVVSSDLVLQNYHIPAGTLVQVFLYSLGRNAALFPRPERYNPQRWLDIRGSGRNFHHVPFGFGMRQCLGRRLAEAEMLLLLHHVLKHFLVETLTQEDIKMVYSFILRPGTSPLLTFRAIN
Procedure, shortened: (§1)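 V79 MZh cells expressing human CYP11B1 or CYP11B2 were incubated 6 h with [¹⁴C]-deoxycorticosterone and inhibitor at various concentrations. Steroids were extracted with ethyl acetate, separated by HPTLC and quantified by phosphoimager.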

[2] = biological target: T2, Steroid 17-alpha-hydroxylase/17,20 lyase (Homo sapiens, UniProt P05093); assay: Inhibition of human CYP17 expressed in Escherichia coli coexpressing human CYP17 and NADPH-P450 reductase
T2 sequence (P05093 whole entry): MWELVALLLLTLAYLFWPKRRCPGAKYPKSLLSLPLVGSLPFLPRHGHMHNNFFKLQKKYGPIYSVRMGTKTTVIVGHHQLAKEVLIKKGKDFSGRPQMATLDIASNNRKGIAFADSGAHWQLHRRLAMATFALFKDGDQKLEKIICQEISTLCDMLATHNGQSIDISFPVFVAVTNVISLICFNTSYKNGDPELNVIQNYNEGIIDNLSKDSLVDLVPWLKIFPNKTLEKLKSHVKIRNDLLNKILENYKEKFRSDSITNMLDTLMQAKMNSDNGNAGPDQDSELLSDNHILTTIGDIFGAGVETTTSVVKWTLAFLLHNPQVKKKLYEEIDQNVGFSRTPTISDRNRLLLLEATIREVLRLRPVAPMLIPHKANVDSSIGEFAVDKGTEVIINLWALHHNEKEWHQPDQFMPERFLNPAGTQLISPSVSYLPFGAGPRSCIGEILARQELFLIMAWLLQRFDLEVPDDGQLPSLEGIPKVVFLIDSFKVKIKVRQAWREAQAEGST

[3] = biological target: T3, Cytochrome P450 11B1, mitochondrial (Homo sapiens, UniProt P15538); assay: Inhibition of human CYP11B1 expressed in V79 MZh cells using [14C]-deoxycorticosterone substrate incubated for 6 hrs by HPTLC method; format: cell-based, V79MZh; procedure, shortened: as §1
T3 sequence (P15538 whole entry): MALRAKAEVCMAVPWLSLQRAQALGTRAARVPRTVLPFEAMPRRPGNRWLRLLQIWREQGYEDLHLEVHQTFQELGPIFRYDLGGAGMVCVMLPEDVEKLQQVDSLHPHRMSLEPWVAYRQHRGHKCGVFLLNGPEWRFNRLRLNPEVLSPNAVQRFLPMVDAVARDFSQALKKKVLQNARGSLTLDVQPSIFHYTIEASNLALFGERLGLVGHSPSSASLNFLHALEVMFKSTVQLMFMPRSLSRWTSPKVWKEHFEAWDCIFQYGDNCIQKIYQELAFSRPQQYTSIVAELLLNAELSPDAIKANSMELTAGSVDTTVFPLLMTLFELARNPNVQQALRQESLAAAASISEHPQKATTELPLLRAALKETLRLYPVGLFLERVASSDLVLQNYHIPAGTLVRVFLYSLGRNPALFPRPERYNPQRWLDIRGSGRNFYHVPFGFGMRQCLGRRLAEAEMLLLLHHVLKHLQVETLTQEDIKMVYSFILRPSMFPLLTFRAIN

Aromatase = biological target: T4, Aromatase (Homo sapiens, UniProt P11511); assay: Inhibition of CYP19 in human placental microsomes using [1beta-3H]androstenedione substrate; design: species or system Placenta
T4 sequence (P11511 whole entry): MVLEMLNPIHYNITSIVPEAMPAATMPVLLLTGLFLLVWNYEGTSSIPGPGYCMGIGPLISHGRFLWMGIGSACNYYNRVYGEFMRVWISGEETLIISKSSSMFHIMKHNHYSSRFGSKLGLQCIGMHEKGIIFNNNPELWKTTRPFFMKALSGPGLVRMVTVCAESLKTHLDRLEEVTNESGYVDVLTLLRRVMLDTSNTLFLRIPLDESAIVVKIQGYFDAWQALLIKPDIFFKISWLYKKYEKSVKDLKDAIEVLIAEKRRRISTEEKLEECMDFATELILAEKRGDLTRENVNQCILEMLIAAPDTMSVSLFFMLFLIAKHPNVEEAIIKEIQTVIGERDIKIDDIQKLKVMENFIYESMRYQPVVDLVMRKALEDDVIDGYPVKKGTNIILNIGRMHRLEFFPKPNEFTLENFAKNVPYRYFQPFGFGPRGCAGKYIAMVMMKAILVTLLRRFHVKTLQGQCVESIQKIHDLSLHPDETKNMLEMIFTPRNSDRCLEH

Homo sapiens = species: Homo sapiens; assay: Selectivity index, ratio of IC50 for human CYP11B1 to IC50 human CYP11B2
Cytochrome P450 3A4 = Cytochrome P450 3A4 (Homo sapiens, UniProt P08684); assay: Inhibition of human recombinant CYP3A4 using midazolam substrate by LC-MS/MS method; format: ADME
Procedure, shortened: (§2)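 Compounds tested in duplicate at six concentrations up to 50 μM. Acetonitrile quench at one time point, then LC–MS/MS of probe metabolites. Metabolites were normalized to vehicle controls and IC50 calculated.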

Cytochrome P450 2C19 = Cytochrome P450 2C19 (Homo sapiens, UniProt P33261); assay: Inhibition of human recombinant CYP2C19 using smephenytoin substrate by LC-MS/MS method; format: ADME; procedure, shortened: as §2
[4] = Half life in human hepatic microsomes at 1 uM in presence of NADPH system by LC-MS/MS method; format: ADME, Microsome; conditions: liver microsomes
Procedure, shortened: (§3)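 Pooled mixed-gender human liver microsomes at 0.5 mg/mL final protein in potassium phosphate–MgCl₂ buffer (100 mM, pH 7.4). Compound at 1 μM final with NADPH system, 37 °C. Samples at 2, 5, 15, 30 and 45 min, quenched with acetonitrile, vortexed, centrifuged, and supernatant analysed by LC–MS/MS.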

Cytochrome P450 2C9 = Cytochrome P450 2C9 (Homo sapiens, UniProt P11712); assay: Inhibition of human recombinant CYP2C9 using diclofenac substrate by LC-MS/MS method; format: ADME; procedure, shortened: as §2
Cytochrome P450 1A2 = biological target: T5, Cytochrome P450 1A2 (Homo sapiens, UniProt P05177); assay: Inhibition of human recombinant CYP1A2 using phenacetin substrate by LC-MS/MS method; format: ADME; procedure, shortened: as §2
T5 sequence (P05177 whole entry): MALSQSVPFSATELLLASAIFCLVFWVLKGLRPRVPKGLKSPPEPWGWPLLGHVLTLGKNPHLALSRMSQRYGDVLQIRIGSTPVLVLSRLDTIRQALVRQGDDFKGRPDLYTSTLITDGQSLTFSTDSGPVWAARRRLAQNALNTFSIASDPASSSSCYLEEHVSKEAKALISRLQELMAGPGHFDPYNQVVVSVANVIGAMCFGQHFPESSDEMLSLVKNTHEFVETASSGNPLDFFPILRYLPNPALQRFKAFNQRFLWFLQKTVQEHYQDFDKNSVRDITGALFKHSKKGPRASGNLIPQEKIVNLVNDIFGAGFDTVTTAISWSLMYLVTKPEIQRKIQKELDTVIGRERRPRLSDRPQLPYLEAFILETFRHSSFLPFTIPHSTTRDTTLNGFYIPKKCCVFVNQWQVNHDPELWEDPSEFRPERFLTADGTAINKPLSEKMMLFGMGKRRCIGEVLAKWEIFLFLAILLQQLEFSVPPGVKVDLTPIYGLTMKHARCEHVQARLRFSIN

[5] = Stability in human hepatic microsomes assessed as unchanged compound level at 1 uM after 120 mins in presence of NADPH system by LC-MS/MS method; format: ADME, Microsome; conditions: liver microsomes, read-out: Stability
[6] = Intrinsic clearance in human hepatic microsomes at 1 uM in presence of NADPH system by LC-MS/MS method; format: ADME; conditions: liver microsomes, read-out: CLH; procedure, shortened: as §3
Cytochrome P450 2D6 = Cytochrome P450 2D6 (Homo sapiens, UniProt P10635); assay: Inhibition of human recombinant CYP2D6 using bufuralol substrate by LC-MS/MS method; format: ADME; procedure, shortened: as §2
Cytochrome P450 2D6, sequence (P10635 whole entry): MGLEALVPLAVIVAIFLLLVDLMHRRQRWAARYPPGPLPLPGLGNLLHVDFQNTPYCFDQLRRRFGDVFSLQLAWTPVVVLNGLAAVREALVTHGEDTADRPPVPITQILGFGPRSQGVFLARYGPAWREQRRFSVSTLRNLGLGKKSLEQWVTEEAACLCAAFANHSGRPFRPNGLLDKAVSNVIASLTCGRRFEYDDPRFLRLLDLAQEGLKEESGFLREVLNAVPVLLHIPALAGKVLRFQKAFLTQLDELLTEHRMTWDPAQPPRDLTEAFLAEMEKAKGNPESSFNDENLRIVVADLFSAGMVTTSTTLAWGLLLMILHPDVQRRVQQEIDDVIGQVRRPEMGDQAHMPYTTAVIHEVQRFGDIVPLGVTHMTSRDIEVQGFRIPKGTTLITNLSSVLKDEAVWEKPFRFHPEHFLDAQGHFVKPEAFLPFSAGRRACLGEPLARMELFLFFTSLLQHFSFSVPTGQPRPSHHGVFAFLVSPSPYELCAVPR

Cytochrome P450 2C19, sequence (P33261 whole entry): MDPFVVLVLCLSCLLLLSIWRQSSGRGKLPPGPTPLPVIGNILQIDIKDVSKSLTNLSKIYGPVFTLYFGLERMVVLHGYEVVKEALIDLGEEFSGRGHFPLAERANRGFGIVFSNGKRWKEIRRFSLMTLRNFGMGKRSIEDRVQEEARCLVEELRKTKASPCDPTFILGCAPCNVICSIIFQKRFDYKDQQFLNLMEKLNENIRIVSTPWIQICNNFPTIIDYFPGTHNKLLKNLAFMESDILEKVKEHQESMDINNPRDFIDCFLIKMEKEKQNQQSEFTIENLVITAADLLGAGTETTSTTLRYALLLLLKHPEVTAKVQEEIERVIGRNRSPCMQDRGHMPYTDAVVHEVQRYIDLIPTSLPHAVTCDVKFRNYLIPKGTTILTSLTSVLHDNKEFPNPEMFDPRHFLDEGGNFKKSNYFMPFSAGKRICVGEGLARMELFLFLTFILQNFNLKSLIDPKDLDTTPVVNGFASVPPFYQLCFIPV
Cytochrome P450 2C9, sequence (P11712 whole entry): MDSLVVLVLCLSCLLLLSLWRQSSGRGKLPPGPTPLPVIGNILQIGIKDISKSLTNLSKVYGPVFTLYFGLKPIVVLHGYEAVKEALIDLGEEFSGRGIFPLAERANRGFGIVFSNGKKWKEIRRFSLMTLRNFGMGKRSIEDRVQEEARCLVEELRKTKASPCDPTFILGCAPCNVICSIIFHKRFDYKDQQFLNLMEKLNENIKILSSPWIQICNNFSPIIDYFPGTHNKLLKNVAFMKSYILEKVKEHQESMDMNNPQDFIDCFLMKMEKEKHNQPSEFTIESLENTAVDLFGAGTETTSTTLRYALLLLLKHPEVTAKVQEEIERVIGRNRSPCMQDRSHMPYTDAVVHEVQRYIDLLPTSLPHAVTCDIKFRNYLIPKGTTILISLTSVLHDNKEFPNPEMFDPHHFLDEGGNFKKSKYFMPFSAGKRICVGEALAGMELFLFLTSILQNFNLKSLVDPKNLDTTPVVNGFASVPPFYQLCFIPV
Cytochrome P450 3A4, sequence (P08684 whole entry): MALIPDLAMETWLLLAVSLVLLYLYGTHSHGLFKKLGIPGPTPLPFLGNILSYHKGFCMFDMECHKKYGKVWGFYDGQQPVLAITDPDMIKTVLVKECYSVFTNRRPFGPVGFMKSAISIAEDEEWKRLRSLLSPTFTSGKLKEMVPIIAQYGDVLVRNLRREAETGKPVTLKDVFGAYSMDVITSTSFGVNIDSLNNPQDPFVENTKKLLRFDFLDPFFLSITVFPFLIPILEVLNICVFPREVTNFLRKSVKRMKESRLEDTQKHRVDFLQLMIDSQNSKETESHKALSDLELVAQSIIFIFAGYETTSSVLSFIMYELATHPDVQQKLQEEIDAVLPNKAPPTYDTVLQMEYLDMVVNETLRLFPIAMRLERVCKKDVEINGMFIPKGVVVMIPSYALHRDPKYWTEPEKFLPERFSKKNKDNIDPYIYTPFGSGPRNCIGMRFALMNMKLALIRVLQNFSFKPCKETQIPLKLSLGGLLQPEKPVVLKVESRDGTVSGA

## Cc1nnc2n1-c1c(F)cc(-c3cncc(C#N)c3)cc1CC2
[1]
  IC50: 1180 nM
[2]
  IC50: > 10 µM
[3]
  IC50: > 10 µM
Aromatase
  IC50: > 10 µM

## CC(C)c1nnc2n1-c1cc(F)c(-c3cccnc3)cc1CC2
[1]
  IC50: > 10000 nM
[2]
  IC50: > 10 µM
[3]
  IC50: > 10 µM
Aromatase
  IC50: > 10 µM

## Cc1nnc2n1-c1c(F)cc(-c3cncc(C(C)O)c3)cc1CC2 (configuration not stated)
[2]
  IC50: > 10 µM
Homo sapiens
  Ratio IC50: 138
Aromatase
  IC50: > 10 µM

## Cc1c(F)cncc1-c1cc(F)c2c(c1)CCc1nncn1-2
[1]
  IC50: 42.5 nM
[2]
  IC50: > 10 µM
Homo sapiens
  Ratio IC50: 134
[3]
  IC50: 5.7 µM
Aromatase
  IC50: > 10 µM

## Cc1nnc2n1-c1c(F)cc(-c3cncc(C(F)(F)F)c3)cc1CC2
[2]
  IC50: > 10 µM
Homo sapiens
  Ratio IC50: 63
Aromatase
  IC50: > 10 µM

## Cc1nnc2n1-c1c(F)cc(-c3cncc4ccccc34)cc1CC2
[2]
  IC50: > 10 µM
Homo sapiens
  Ratio IC50: 49
Aromatase
  IC50: > 10 µM

## Cc1nnc2n1-c1cc(F)c(-c3cccnc3)cc1CC2
[2]
  IC50: > 10 µM
Homo sapiens
  Ratio IC50: 96
Aromatase
  IC50: > 10 µM

## COc1cncc(-c2cc(F)c3c(c2)CCc2nnc(C)n2-3)c1
[2]
  IC50: > 10 µM
Homo sapiens
  Ratio IC50: 89
Aromatase
  IC50: > 10 µM

## CC(C)c1nnc2n1-c1c(F)cc(-c3cccnc3)cc1CC2
[1]
  IC50: > 10000 nM
[2]
  IC50: > 10 µM
[3]
  IC50: > 10 µM
Aromatase
  IC50: > 10 µM

## Cc1ccncc1-c1cc(F)c2c(c1)CCc1nnc(C)n1-2
Cytochrome P450 3A4
  IC50: > 50 µM
[1]
  IC50: 4.2 nM
[2]
  IC50: > 10 µM
Cytochrome P450 2C19
  IC50: > 50 µM
[4]
  half-life at 1 µM: > 120 min
Cytochrome P450 2C9
  IC50: > 50 µM
Cytochrome P450 1A2
  IC50: > 50 µM
Homo sapiens
  Ratio IC50: 422
[5]
  remaining at 2 h, 1 µM: 80%
[6]
  microsomal CLint at 1 µM: 4 µL/min/mg
Cytochrome P450 2D6
  IC50: > 50 µM
Aromatase
  IC50: > 10 µM

## Cc1nnc2n1-c1c(F)cc(-c3cncc(F)c3)cc1CC2
Cytochrome P450 3A4
  IC50: > 50 µM
[1]
  IC50: 89.7 nM
[2]
  IC50: > 10 µM
Cytochrome P450 2C19
  IC50: > 50 µM
[4]
  half-life at 1 µM: > 120 min
Cytochrome P450 2C9
  IC50: > 50 µM
Cytochrome P450 1A2
  IC50: > 50 µM
Homo sapiens
  Ratio IC50: 329
[6]
  microsomal CLint at 1 µM: 12 µL/min/mg
Cytochrome P450 2D6
  IC50: > 50 µM
Aromatase
  IC50: > 10 µM

## Fc1cc(-c2cccnc2)cc2c1-n1cnnc1CC2
[2]
  IC50: > 10 µM
Homo sapiens
  Ratio IC50: 94
Aromatase
  IC50: > 10 µM

## O=C(c1ccccc1)c1nnc2n1-c1c(F)cc(-c3cccnc3)cc1CC2
[1]
  IC50: 708 nM
[2]
  IC50: > 10 µM
[3]
  IC50: > 10 µM
Aromatase
  IC50: > 10 µM
